# In article PMC3184254 (Nature Chemical Biology, 2011):
# Read-outs that look alike come from different tables or passages of the source.
# Tests used:
# [1] = biological target: T1, SETD8 (Homo sapiens, UniProt Q9NQR1); experiment: SAHH-coupled assay, SETD8; format: biochemical; conditions: SAHH-coupled assay
# T1 sequence (Q9NQR1 1-393): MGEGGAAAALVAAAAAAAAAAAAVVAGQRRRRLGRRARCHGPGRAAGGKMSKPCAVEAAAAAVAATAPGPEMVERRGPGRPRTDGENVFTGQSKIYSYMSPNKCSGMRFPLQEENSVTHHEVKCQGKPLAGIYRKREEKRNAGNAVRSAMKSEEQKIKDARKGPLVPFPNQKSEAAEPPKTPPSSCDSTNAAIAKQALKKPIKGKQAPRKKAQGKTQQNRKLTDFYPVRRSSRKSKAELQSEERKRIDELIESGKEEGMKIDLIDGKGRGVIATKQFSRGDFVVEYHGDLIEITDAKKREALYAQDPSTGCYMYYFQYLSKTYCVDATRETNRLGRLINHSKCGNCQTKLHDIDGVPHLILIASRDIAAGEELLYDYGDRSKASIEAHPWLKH
# Procedure, shortened: (§1)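 A fluorescence-based coupled assay used S-adenosyl-L-homocysteine hydrolase to follow conversion of cofactor SAM to SAH by the methyltransferase. IC50 values are the average of at least two separate experiments.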
# [2] = biological target: T2, G9a (Homo sapiens, UniProt Q96KQ7); experiment: SAHH-coupled assay, G9a; format: biochemical
# T2 sequence (Q96KQ7 1-1210): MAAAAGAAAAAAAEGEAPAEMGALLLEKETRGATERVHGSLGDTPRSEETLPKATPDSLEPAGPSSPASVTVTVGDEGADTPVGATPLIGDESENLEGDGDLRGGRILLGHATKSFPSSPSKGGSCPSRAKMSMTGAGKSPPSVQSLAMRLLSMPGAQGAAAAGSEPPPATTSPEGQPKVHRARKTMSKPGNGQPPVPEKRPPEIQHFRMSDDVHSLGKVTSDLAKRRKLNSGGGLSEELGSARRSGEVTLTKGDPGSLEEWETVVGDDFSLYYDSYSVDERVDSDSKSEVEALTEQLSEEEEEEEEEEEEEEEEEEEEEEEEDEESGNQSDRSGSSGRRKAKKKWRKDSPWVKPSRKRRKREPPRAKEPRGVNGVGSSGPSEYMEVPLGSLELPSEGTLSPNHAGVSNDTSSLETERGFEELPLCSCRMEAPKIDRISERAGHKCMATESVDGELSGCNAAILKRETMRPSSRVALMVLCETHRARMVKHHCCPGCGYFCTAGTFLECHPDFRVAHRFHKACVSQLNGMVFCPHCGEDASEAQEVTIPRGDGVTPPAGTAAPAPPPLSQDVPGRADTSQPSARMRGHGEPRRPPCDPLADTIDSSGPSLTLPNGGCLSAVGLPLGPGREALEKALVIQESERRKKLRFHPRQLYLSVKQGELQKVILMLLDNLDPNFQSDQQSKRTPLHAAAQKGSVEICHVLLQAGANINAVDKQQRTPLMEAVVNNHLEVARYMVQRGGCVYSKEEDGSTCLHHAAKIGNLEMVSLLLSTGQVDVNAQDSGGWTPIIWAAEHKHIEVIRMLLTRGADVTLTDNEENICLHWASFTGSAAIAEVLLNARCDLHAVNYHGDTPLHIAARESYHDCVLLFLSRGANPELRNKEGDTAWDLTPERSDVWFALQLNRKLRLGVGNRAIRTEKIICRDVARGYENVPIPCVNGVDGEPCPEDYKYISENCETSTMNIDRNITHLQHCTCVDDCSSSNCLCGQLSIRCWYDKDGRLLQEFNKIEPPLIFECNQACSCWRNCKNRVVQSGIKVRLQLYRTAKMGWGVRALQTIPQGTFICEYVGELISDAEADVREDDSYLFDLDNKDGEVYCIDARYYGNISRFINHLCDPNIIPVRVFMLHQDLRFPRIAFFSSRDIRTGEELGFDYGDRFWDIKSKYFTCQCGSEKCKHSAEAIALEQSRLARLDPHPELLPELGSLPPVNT
# [3] = biological target: GLP (Homo sapiens, UniProt Q9H9B1); experiment: SAHH-coupled assay, GLP; format: biochemical
# Chain of GLP (Q9H9B1 whole entry): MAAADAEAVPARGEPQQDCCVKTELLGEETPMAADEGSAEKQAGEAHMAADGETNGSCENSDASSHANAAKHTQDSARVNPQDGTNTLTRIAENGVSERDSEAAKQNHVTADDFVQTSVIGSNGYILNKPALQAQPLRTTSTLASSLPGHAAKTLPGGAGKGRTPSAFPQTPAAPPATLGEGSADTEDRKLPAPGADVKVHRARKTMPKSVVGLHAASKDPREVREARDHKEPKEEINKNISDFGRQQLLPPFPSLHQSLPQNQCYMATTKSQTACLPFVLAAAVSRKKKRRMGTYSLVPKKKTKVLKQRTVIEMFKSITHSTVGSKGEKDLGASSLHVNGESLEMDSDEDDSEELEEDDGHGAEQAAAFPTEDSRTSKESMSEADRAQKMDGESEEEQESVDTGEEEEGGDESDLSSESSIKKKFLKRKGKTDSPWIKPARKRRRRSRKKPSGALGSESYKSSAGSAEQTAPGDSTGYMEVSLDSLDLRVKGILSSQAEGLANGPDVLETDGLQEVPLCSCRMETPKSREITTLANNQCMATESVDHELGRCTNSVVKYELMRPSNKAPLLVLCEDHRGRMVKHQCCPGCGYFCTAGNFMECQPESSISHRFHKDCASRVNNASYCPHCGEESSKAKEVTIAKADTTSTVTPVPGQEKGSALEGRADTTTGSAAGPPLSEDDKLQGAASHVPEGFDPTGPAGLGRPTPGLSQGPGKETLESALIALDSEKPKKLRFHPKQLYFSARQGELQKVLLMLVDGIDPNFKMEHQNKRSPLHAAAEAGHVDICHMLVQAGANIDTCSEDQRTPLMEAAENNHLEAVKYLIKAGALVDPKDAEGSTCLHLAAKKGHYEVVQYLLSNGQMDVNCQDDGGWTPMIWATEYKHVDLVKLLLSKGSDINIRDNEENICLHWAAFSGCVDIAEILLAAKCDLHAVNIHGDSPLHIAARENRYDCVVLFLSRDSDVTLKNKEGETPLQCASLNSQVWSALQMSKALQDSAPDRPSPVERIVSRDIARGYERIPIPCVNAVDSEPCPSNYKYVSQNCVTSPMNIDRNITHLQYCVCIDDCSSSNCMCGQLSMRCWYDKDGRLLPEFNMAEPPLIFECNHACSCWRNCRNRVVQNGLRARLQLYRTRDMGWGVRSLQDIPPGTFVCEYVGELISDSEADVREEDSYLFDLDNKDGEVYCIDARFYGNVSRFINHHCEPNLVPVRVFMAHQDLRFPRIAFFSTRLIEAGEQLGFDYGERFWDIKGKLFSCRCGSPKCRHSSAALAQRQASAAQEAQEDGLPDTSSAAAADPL
# [4] = test system: HSC1-EF1α-EGFP-Puromycin retrovirus in J1 mES cells; experiment: Reactivation of silent EGFP retrovirus vector, flow cytometry; format: cell-based, mouse
# [5] = biological target: SUV39H2 (Homo sapiens, UniProt Q9H5I1); experiment: SAHH-coupled assay, SUV39H2; format: biochemical; conditions: SAHH-coupled assay
# Chain of SUV39H2 (Q9H5I1 whole entry, species assumed): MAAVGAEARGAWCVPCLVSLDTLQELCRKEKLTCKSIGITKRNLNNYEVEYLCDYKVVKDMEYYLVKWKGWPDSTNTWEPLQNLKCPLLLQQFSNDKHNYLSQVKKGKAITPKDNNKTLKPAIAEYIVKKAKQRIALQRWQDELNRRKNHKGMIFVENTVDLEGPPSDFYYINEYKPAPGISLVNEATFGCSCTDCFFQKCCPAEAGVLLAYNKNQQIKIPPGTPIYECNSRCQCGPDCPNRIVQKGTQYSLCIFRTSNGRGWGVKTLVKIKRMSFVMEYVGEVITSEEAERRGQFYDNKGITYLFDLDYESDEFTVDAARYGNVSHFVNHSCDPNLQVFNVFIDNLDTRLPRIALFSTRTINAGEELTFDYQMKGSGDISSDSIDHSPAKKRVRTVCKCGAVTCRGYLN
# Procedure, shortened: as §1
# [6] = test system: MDA-MB-231 cells; experiment: MTT assay, MDA-MB-231; format: cell-based, human
# [7] = test system: H3K9me2 levels in MDA-MB-231 cells; experiment: H3K9me2 in-cell western, MDA-MB-231; format: cell-based, human; conditions: read-out: IC50 for reduction of H3K9me2 levels; MDA-MB-231 cells, 48 h exposure, in-cell western
# [8] = test system: panel of 24 kinases; experiment: Kinase selectivity panel; format: biochemical
# [9] = test system: retrovirus long terminal repeat and MAGEA2 promoter in mES cells; experiment: Bisulfite sequencing DNA methylation in mES cells; format: cell-based, mouse; conditions: after 10 d of treatment
# Procedure, shortened: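 J1 mouse ES cells were grown on 0.1% gelatin in DMEM with 15% ES-qualified FBS, 4 mM L-glutamine, 0.1 mM nonessential amino acids, 1 mM pyruvate, 0.55 mM 2-mercaptoethanol and LIF. They carried a silenced HSC1 retroviral EGFP-puromycin reporter driven by the EF1a promoter.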
# [10] = biological target: T3, SETD7 (Homo sapiens, UniProt Q8WTS6); experiment: SAHH-coupled assay, SETD7; format: biochemical; conditions: SAHH-coupled assay
# T3 sequence (Q8WTS6 1-366): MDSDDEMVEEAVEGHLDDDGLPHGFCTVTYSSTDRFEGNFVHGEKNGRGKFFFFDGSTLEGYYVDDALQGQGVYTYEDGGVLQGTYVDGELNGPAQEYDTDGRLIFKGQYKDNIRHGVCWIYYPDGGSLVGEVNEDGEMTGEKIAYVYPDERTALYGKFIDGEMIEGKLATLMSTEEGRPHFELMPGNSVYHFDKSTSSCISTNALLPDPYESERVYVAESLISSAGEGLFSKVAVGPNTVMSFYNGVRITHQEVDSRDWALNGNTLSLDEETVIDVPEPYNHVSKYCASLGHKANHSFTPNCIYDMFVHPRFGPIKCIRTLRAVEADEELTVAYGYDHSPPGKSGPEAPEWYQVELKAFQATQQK
# Procedure, shortened: as §1
# [11] = biological target: PRMT3 (Homo sapiens, UniProt O60678); experiment: SAHH-coupled assay, PRMT3; format: biochemical; conditions: SAHH-coupled assay
# Chain of PRMT3 (O60678 whole entry, species assumed): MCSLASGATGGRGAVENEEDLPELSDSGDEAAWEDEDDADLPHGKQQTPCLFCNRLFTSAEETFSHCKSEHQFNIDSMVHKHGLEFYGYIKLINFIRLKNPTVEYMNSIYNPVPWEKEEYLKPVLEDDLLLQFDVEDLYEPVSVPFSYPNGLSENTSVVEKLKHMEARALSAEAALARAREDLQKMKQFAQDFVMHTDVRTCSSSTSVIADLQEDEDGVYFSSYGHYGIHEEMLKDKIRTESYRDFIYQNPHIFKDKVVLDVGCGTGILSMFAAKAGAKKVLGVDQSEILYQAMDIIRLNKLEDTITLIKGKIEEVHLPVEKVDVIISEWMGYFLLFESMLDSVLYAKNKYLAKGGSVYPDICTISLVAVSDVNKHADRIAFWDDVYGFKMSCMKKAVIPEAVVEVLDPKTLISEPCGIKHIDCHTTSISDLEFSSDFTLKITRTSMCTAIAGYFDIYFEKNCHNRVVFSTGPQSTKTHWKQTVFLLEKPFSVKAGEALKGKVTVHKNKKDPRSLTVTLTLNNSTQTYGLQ
# Procedure, shortened: as §1
# [12] = test system: cellular assays; experiment: Cellular assays, comparison with BIX01294; format: cell-based; conditions: Supplementary Fig. 1
# [13] = test system: histone marks in MDA-MB-231 cells; experiment: Quantitative MS analysis of histone modifications; format: cell-based, human; conditions: 1 μM for 48 h
# Procedure, shortened: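 MDA-MB-231 cells were treated at 1 µM for 48 h. Histones were acid-extracted, derivatized with propionic anhydride and digested with trypsin. Mock and treated samples carried D0 or D5 propionyl labels. Peptides were analysed by LC-MS/MS on an Orbitrap, with all data manually verified.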
# [14] = test system: H3K9me2 mark in bulk histones in several cell lines; conditions: cited from earlier work
# [15] = test system: H3K9me2 levels in J1 mES cells; experiment: Cellular potency; format: cell-based; conditions: Mus musculus, 48 h, read-out: IC50 cellular potency
# [16] = test system: J1 mES cells; experiment: SSEA1 pluripotency marker immunostaining, flow cytometry; format: cell-based, mouse; conditions: day 10; 2 μM
structure (smiles),measurement,setting,value
COc1cc2c(N(C)C3CCN(C(C)C)CC3)nc(C3CCCCC3)nc2cc1OCCCN1CCCC1 [UNC0737],IC50,[1],inactive
same,fold less potent than UNC0638,[2]; G9a and GLP biochemical assays,> 300 fold
same,IC50,[2]; SAHH-coupled assay,5 µM
same,IC50,[3],> 10 µM
same,reactivation of EGFP expression,"[4]; 500 nM, above the 36% EGFP+ cells of untreated sample",did not reactivate EGFP expression
same,IC50,[5],inactive
same,EC50,"[6]; read-out: EC50 cellular toxicity (MTT), MDA-MB-231 cells (n = 3)",8.7 µM
same,IC50,[7],> 5 µM
same,activity against panel of 24 kinases,[8],inactive
same,DNA methylation of retrovirus LTR and MAGEA2 promoter,[9],hypermethylated
same,IC50,[10],inactive
same,IC50,[11],inactive
COc1cc2c(NC3CCN(C)CC3)nc(N3CCCN(C)CC3)nc2cc1OCCOCCN(C)C [UNC0321],potency in cellular assays relative to BIX01294,[12],less potent than BIX01294
"COc1cc2nc(N3CCCN(C)CC3)nc(NC3CCN(Cc4ccccc4)CC3)c2cc1OC [BIX01294, reference compound]",levels of H3K9me2 by quantitative MS,[13],to a lesser extent than UNC0638 did
same,levels of H3K9me3 by quantitative MS,[13],remained constant
same,abundance of H3K9me2 mark in bulk histones,"[14]; at 4.1 μM, several cell lines",reduced
same,concentration toxic to cells,[14],higher than 4.1 μM
same,EGFP+ cells,"[4]; day 10, 2 μM, untreated 36%",53%
same,state of treated cells,"[4]; day 12, 2 μM",arrested or died
same,IC50,[15],2.04 µM
same,EC50,"[6]; Homo sapiens, MDA-MB-231, read-out: EC50 cellular toxicity (MTT)",2.7 µM
same,SSEA1 positive cells,[16],65%
